The target of the test is Nuclear receptor subfamily 5 group A member 2 (Homo sapiens) (UniProt O00482). Description: inhibition of LRH1-driven StAR promoter reporter, late-stage follow-up, LRH-1 inverse agonist project, cell-based, luminescence, assay provider, powder samples (AID 504933). The conditions noted are these: HEK293T LRH1 + StAR-luciferase reporter, 20 h. The procedure, abridged:
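system = HEK293T with LRH1 plus StAR luciferase reporter | times = 24 h bulk transfection before re-plating, then 20 h compound exposure | benchmarks = DMSO vehicle-treated wells as normalisation reference | compound = Nine-point dilution series topping at 10 µM, plus single 10 µM test | detection = luciferase reporter luminescence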
(In general: A reporter such as luciferase makes a cellular process visible.)

Structures are written as SMILES.

Our source for the IC50 values is PubChem BioAssay AID504933 (The Scripps Research Institute Molecular Screening Center, 2011).

Chain of Nuclear receptor subfamily 5 group A member 2 (Homo sapiens) (O00482 whole entry, looked up): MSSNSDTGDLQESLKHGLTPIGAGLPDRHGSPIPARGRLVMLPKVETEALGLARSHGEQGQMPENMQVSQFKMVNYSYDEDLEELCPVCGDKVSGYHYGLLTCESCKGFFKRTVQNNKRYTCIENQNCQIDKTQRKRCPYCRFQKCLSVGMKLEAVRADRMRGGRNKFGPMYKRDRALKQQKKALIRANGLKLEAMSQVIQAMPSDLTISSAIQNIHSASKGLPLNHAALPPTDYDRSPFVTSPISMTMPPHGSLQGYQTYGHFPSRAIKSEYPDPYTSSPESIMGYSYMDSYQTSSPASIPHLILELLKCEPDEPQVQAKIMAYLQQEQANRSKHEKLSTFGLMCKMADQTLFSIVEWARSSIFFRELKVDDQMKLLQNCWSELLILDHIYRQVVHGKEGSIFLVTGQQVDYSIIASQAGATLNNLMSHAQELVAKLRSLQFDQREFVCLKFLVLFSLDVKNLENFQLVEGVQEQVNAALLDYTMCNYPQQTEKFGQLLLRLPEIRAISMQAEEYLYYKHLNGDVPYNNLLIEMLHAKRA

In the case of `O=c1cc(N2CCN(c3cccc(Cl)c3)CC2)[nH]c(=O)n1C1CCCCC1`, the IC50 is 2050 nM.

With `O=c1cc(N2CCN(c3cccc(C(F)(F)F)c3)CC2)[nH]c(=O)n1C1CCCCC1`, the IC50 is 2120 nM.

The IC50 is the concentration that gives 50% inhibition.
